High-throughput results as filed in PubChem BioAssay.
STAT1 act-1 = increases IFN-gamma driven STAT1 reporter signal; NIH 3T3 STAT1-luciferase reporter, luminescence; 100% = IFN-gamma alone, no compound; activation (% of control), % at 5.5 µM; 2.6% of 200,000 active;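 active means activation above the screen-wide mean activation plus 3 SD, cut at about 130% in these data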;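 further: raw ratio to IFN-gamma control signal so 100% means no change and 0% no light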
STAT3 blocker = reduces IL-6 driven STAT3 reporter signal | U3A cells, IL-6 STAT3-luciferase reporter, luminescence; host cell line lacks STAT1 | inhibition, % at 5.5 µM | 0.89% of 190,000 active;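 active means inhibition above the mean inhibition across all screened compounds plus 3 SD, cut at about 44% in these data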;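 further: 0% = DMSO only wells and 100% = 100 µM nifuroxazide control wells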
NF-kB neuron act = compounds increasing NF-kB expression in human neuronal cells. NF-kB reporter expression; active compounds read high. fold change at 12.5 µM. 1.6% of 190,000 active. AID 1239; in the data active means fold change above about 3.3
APP 5'UTR act = activates APP 5'UTR luciferase reporter | activation, % at 2 µM | AID 1276 | 1% of 190,000 active | SH-SY5Y APP 5'UTR luciferase reporter, luminescence; zero percent = DMSO vehicle wells;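 active means activation above a set limit, based on mean plus 3 SD of controls, cut at about 140% in these data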
STAT1 blocker = STAT1 signaling inhibition | NIH 3T3 STAT1-luciferase reporter, IFN-gamma, luminescence | inhibition, % at 5.5 µM | 0.35% of 200,000 active | AID 920;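 active means inhibition above a set limit, the mean inhibition across all tested compounds plus 3 SD, cut at about 34% in these data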;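 further: 0% = IFN-gamma with DMSO and 100% = IFN-gamma with 300 µM nifuroxazide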
STAT3 act-1 = STAT3 signaling activation; activation (% of control), % at 5.6 µM; AID 871; U3A cells, IL-6 STAT3-luciferase reporter, luminescence; 100% = signal with IL-6 EC80 alone; 0.91% of 190,000 active;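 active means activation above the screen-wide mean of compound activation plus 3 SD, cut at about 130% in these data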;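 further: 0% = background luminescence of wells with medium and substrate only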
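Test system: Human STAT1-deficient U3A cells with stable STAT3-luciferase reporter | Also added: Interleukin-6, 33 ng/mL | Timing: Compound pre-incubation 1 h before IL-6, then 6 h stimulation at 37 °C | Technique: Luciferase reporter luminescence | Read-out: Percent of IL-6-only median luminescence | Benchmarks: IL-6-only wells as 100% reference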
STAT3 act-2 = confirmation of STAT3 signaling activators. shares compounds with STAT3 act-1. U3A STAT3-luciferase reporter, IL-6 potentiation, luminescence; U3A cells lack STAT1; 100 means same as IL-6 alone. potentiation (% of control), % at 5.7 µM. 64% of 1,200 active. AID 1267;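 active means percent activation of the STAT3 luciferase reporter above a set limit taken from the earlier primary screen, cut at about 130% in these data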;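 further: 0% = background signal of medium plus substrate and 100% = median of IL-6 with DMSO wells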
NFkB act 2 = counter-screen for STAT3 activators: NF-kappaB activation. shares compounds with STAT3 act-1. human cells, NF-kappaB reporter activation. activation (% of control), % at 5.7 µM. 11% of 1,200 active; in the data active means activation above about 120%;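 further: reporter induced by TNF-alpha stimulation; 100% = median of stimulated DMSO wells and 0% = no signal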
STAT1 act-2 = activates STAT1, counter-screen to STAT3 activators | shares compounds with STAT3 act-1 | NIH 3T3 STAT1-luciferase reporter, IFN-gamma, luminescence | activation (% of control), % at 5.7 µM | 13% of 1,200 active | AID 1318;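 active means activation above the solvent-only control well mean plus 3 SD, set per screening run, cut at about 120% in these data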;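 further: 100% = IFN-gamma with DMSO median signal so 100% means no change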
* marks the source's active call; other numbers are inactive results; . = no result given. Only some compounds are listed: those with a hit (about 4.9% of all), similar ones and a draw of the others.

SMILES	STAT1 act-1	STAT3 blocker	NF-kB neuron act	APP 5'UTR act	STAT1 blocker	STAT3 act-1	STAT3 act-2	NFkB act 2	STAT1 act-2
Cc1ccc(NC(=O)c2cnc(N3CCN(c4ccccn4)CC3)c3ccccc23)c(Br)c1	91	-52	0.48	-3	8	143*	126	113	109
COc1ccnc(Nc2ccc(C)c(C)c2)c1C#N	103	-46	1.2	8	-3	143*	105	95	98
CCOC(=O)c1cccnc1SCc1cc(=O)n2ccccc2n1	98	-40	1.1	-7	2	138*	129	103	96
Cc1ccccc1OCC(=O)Nc1cccc2nsnc12	86	-57	1.2	3	8	150*	129	110	107
O=C(NC1(C(F)(F)F)N=C(c2ccccc2)NC1=O)c1ccccc1F (centres undefined)	110	1	1.3	-5	-11	102	.	.	.
Cc1ccccc1CSc1nnc(C)n1N	101	-6	1.4	-15	-1	108	.	.	.
OC1(c2ccccc2)c2ccccc2-c2ncccc21 (centres undefined)	103	-41	1.1	-8	-4	137*	134*	98	100
Cc1cc(C)c2c(-n3cccc3)nn(CC#N)c2n1	98	-10	1.1	-1	3	109	.	.	.
Cc1cccc(-c2cc3nc4c(c(N5CCC6(CC5)OCCO6)n3n2)CCCC4)c1	106	0	.	-18	-7	100	.	.	.
COc1ccc(CN2CCN(S(=O)(=O)c3ccc(C)cc3)CC2)cc1Br	101	-58	1.4	-7	-1	144*	137*	108	107
COc1cccc(CNC(=O)CCC2CCCN(C(=O)c3cc(C4CC4)[nH]n3)C2)c1 (centres undefined)	110	6	1.9	13	-13	98	.	.	.
O=c1cc(-c2ccccc2)[nH]n1-c1nc2ccccc2s1	104	-33	1.6	37	-4	138*	123	126*	118
COc1ccc(C2c3[nH]c4ccccc4c3CCN2C(=O)c2cc3ncccn3n2)c(F)c1 (centres undefined)	102	-46	0.96	-1	-3	146*	149*	100	100
CN(C)CCn1c(NC(=O)c2ccc(Cl)cc2)nc2ccccc21	125	-76	1.5	.	-26	164*	157*	119	123*
CSc1ccc(/C=N/NC(=O)CNc2ccc3ccccc3c2)cc1	100	-48	0.7	19	0	146*	140*	107	98
O=C(Nc1nnc(-c2ccccc2Cl)o1)c1nc2ccccc2s1	111	-60	1.1	10	-12	159*	140*	98	101
COc1ccccc1N1CCN(c2nc3ccccn3c(=O)c2C=O)CC1	105	9	1.2	12	-5	98	.	.	.
CCCCCC(=O)Oc1cccc(N2C(=O)C3CCCCC3C2=O)c1 (centres undefined)	92	-3	1.1	1	8	106	.	.	.
COc1ccccc1/C=N/N(C(C)=O)c1nc(-c2ccc(F)cc2)cs1	119	-110	2.2	24	-21	194*	185*	126*	150*
O=C(CN1C(=O)NC(c2ccccc2)(c2ccccc2)C1=O)c1c[nH]c2ccccc12	101	-7	1.1	-6	-2	112	.	.	.
Cc1ccc(-n2[nH]c(C)c(C=Nc3cc(C)ccn3)c2=O)cc1	106	-42	1.3	24	-6	138*	102	101	103
CSc1nc2ccccc2n1CC(=O)Nc1c(C)cccc1C	108	12	1	0	-3	93	.	.	.
COc1ccc(/C=C/C(=O)c2cc(F)ccc2OC(=O)c2ccccc2OC)cc1OC	102	-45	1.9	-89	-3	156*	114	168*	108
